Measurements reported in ChEMBL document CHEMBL3120102, “Structure-based design, synthesis and biological evaluation of novel anthra[1,2-d]imidazole-6,11-dione homologues as potential antitumor agents” (2013).

Legend:
Format in all cases: functional
MDA-MB-231 = experiment: Cytotoxicity against human MDA-MB-231 cells assessed as growth inhibition after 48 hrs by SRB assay
Method in brief: (§1)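 NCI 60-cell-line screen, five-dose stage: each cell line exposed for 48 h to five concentrations spanning five log steps; cellular protein measured by sulforhodamine B colorimetry. A time-zero cell control and plates without drug are used to derive GI50, TGI and LC50 from log-concentration dose-response curves.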

MCF7 = experiment: Cytotoxicity against human MCF7 cells assessed as growth inhibition after 48 hrs by SRB assay; method in brief: as §1
ACHN = experiment: Cytotoxicity against human ACHN cells assessed as growth inhibition after 48 hrs by SRB assay
Method in brief: (§2)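 NCI 60-cell-line five-dose screen at […]. Drug exposure was 48 h, followed by sulforhodamine B protein staining. GI50, TGI and LC50 were calculated against a time-zero control and untreated plates, with dose–response curves plotted from log10 concentration.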

SK-OV-3 = experiment: Cytotoxicity against human SKOV3 cells assessed as growth inhibition after 48 hrs by SRB assay; method in brief: as §1
IGROV-1 = experiment: Cytotoxicity against human IGROV1 cells assessed as growth inhibition after 48 hrs by SRB assay; method in brief: as §2
[1] = (§3) Cytotoxicity against human UACC257 cells assessed as growth inhibition after 48 hrs by SRB assay; settings: UACC-257, 48 h
Method in brief: (§4)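 NCI 60-cell-line screen, two stages. Five-dose testing at […]. Cellular protein measured by sulforhodamine B colorimetry after 48 h drug exposure. A time-zero control and drug-free plates are used to derive GI50, TGI and LC50 from dose-response curves plotted as log10 concentration per cell line.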

UACC-257 = experiment: as §3; method in brief: as §4
SK-MEL-5 = experiment: Cytotoxicity against human SK-MEL-5 cells assessed as growth inhibition after 48 hrs by SRB assay; method in brief: as §1
SK-MEL-28 = experiment: Cytotoxicity against human SK-MEL-28 cells assessed as growth inhibition after 48 hrs by SRB assay; method in brief: as §1
SK-MEL-2 = experiment: Cytotoxicity against human SK-MEL-2 cells assessed as growth inhibition after 48 hrs by SRB assay; method in brief: as §1
MDA-MB-435 = experiment: Cytotoxicity against human MDA-MB-435 cells assessed as growth inhibition after 48 hrs by SRB assay; method in brief: as §1
Malme-3M = experiment: Cytotoxicity against human MALME-3M cells assessed as growth inhibition after 48 hrs by SRB assay; method in brief: as §2
U-251 = experiment: Cytotoxicity against human U251 cells assessed as growth inhibition after 48 hrs by SRB assay; method in brief: as §4
SNB-75 = experiment: Cytotoxicity against human SNB75 cells assessed as growth inhibition after 48 hrs by SRB assay; method in brief: as §4
SNB-19 = experiment: Cytotoxicity against human SNB19 cells assessed as growth inhibition after 48 hrs by SRB assay; method in brief: as §4
SW-620 = experiment: Cytotoxicity against human SW620 cells assessed as growth inhibition after 48 hrs by SRB assay; method in brief: as §4
KM12 = experiment: Cytotoxicity against human KM12 cells assessed as growth inhibition after 48 hrs by SRB assay; method in brief: as §2
HT-29 = experiment: Cytotoxicity against human HT-29 cells assessed as growth inhibition after 48 hrs by SRB assay; method in brief: as §2
COLO 205 = experiment: Cytotoxicity against human COLO205 cells assessed as growth inhibition after 48 hrs by SRB assay; method in brief: as §2
NCI-H226 = experiment: Cytotoxicity against human NCI-H226 cells assessed as growth inhibition after 48 hrs by SRB assay; method in brief: as §1
HOP-62 = experiment: Cytotoxicity against human HOP62 cells assessed as growth inhibition after 48 hrs by SRB assay; method in brief: as §2
A549 = experiment: Cytotoxicity against human A549 cells assessed as growth inhibition after 48 hrs by SRB assay; method in brief: as §2
SR = experiment: Cytotoxicity against human SR cells assessed as growth inhibition after 48 hrs by SRB assay; method in brief: as §4
MOLT-4 = experiment: Cytotoxicity against human MOLT4 cells assessed as growth inhibition after 48 hrs by SRB assay; method in brief: as §1
K562 = experiment: Cytotoxicity against human K562 cells assessed as growth inhibition after 48 hrs by SRB assay; method in brief: as §2
HL-60(TB) = experiment: Cytotoxicity against human HL-60(TB) cells assessed as growth inhibition after 48 hrs by SRB assay
Method in brief: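 NCI 60-cell panel five-concentration stage (0.01, 0.1, 1, 10, 100) in HL-60(TB). Cellular protein was measured by sulforhodamine B colorimetry after 48 h of exposure. A time-zero cell control and untreated plates allowed calculation of GI50, TGI and LC50. These were read from log10 concentration dose-response curves.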

CAKI-1 = experiment: Cytotoxicity against human CAKI-1 cells assessed as cell growth at 10 uM after 48 hrs by SRB assay; settings: CAKI-1, 48 h, read-out: Activity
[2] = read-out: LC50 (the source's name)

## CCSc1nc2ccc3c(c2[nH]1)C(=O)c1ccccc1C3=O
MDA-MB-231
  growth inhibition (GI): Dose-dependent effect
MDA-MB-231; MDA-MB-231, 48 h
  GI50: 20.7 µM
  LC50: > 100 µM
  TGI: > 100 µM
MCF7
  growth inhibition (GI): Dose-dependent effect
MCF7; MCF7, 48 h
  GI50: 4.84 µM
  LC50 (concentration killing 50% of cells): > 100 µM
  TGI: > 100 µM
ACHN
  GI50: 5.09 µM
  TGI: > 100 µM
  growth inhibition (GI): Dose-dependent effect
ACHN; [2]
  CC50: > 100 µM
SK-OV-3
  growth inhibition (GI): Dose-dependent effect
SK-OV-3; SK-OV-3, 48 h
  GI50: 3.8 µM
  LC50 (concentration killing 50% of cells present at time zero): > 100 µM
  TGI: > 100 µM
IGROV-1
  growth inhibition (GI): Dose-dependent effect
IGROV-1; IGROV-1, 48 h
  GI50: 2380 nM
  LC50: > 100 µM
  TGI: > 100 µM
[1]
  GI50: > 100 µM
  LC50: > 100 µM
  TGI: > 100 µM
UACC-257
  growth inhibition (GI): Dose-dependent effect
SK-MEL-5
  growth inhibition (GI): Dose-dependent effect
SK-MEL-5; SK-MEL-5, 48 h
  GI50: 33.6 µM
  LC50 (concentration killing 50% of cells relative to time zero): > 100 µM
  TGI: > 100 µM
SK-MEL-28
  growth inhibition (GI): Dose-dependent effect
SK-MEL-28; SK-MEL-28, 48 h
  GI50: 43.6 µM
  LC50: > 100 µM
  TGI: > 100 µM
SK-MEL-2
  growth inhibition (GI): Dose-dependent effect
SK-MEL-2; SK-MEL-2, 48 h
  GI50: 5.1 µM
  LC50 (50% lethal concentration): > 100 µM
  TGI: > 100 µM
MDA-MB-435
  growth inhibition (GI): Dose-dependent effect
MDA-MB-435; MDA-MB-435, 48 h
  GI50: 76.5 µM
  LC50: > 100 µM
  TGI: > 100 µM
Malme-3M
  GI50: 3.58 µM
  TGI: 94 µM
  growth inhibition (GI): Dose-dependent effect
Malme-3M; [2]
  CC50: > 100 µM
U-251
  growth inhibition (GI): Dose-dependent effect
U-251; U-251, 48 h
  GI50: 19.5 µM
  TGI: > 100 µM
U-251; U-251, 48 h, read-out: LC50 (the source's name)
  CC50: > 100 µM
SNB-75
  growth inhibition (GI): Dose-dependent effect
SNB-75; SNB-75, 48 h
  GI50: 10.1 µM
  LC50: > 100 µM
  TGI: 84.9 µM
SNB-19
  growth inhibition (GI): Dose-dependent effect
SNB-19; SNB-19, 48 h
  GI50: > 100 µM
  LC50: > 100 µM
  TGI: > 100 µM
SW-620
  growth inhibition (GI): Dose-dependent effect
SW-620; SW-620, 48 h
  GI50: > 100 µM
  LC50: > 100 µM
  TGI: > 100 µM
KM12
  growth inhibition (GI): Dose-dependent effect
KM12; KM12, 48 h
  GI50: 8.43 µM
  TGI: > 100 µM
KM12; KM12, 48 h, read-out: LC50 (the source's name)
  CC50: > 100 µM
HT-29
  growth inhibition (GI): Dose-dependent effect
HT-29; HT-29, 48 h
  GI50: 23.1 µM
  TGI: > 100 µM
HT-29; HT-29, 48 h, read-out: LC50 (the source's name)
  CC50: > 100 µM
COLO 205
  growth inhibition (GI): Dose-dependent effect
COLO 205; COLO 205, 48 h
  GI50: 17.4 µM
  LC50: > 100 µM
  TGI: > 100 µM
NCI-H226
  growth inhibition (GI): Dose-dependent effect
NCI-H226; NCI-H226, 48 h
  GI50: 14.2 µM
  LC50: > 100 µM
  TGI: > 100 µM
HOP-62
  growth inhibition (GI): Dose-dependent effect
HOP-62; HOP-62, 48 h
  GI50: 25.9 µM
  LC50 (concentration killing 50% of cells relative to time zero): > 100 µM
  TGI: > 100 µM
A549
  growth inhibition (GI): Dose-dependent effect
A549; A549, 48 h
  GI50: 9.67 µM
  LC50 (concentration killing 50% of cells): > 100 µM
  TGI: > 100 µM
SR
  GI50: 2360 nM
  LC50 (50% lethal concentration): > 100 µM
  TGI: > 100 µM
  growth inhibition (GI): Dose-dependent effect
MOLT-4
  growth inhibition (GI): Dose-dependent effect
MOLT-4; MOLT-4, 48 h
  GI50: 4.05 µM
  LC50 (50% lethal concentration): > 100 µM
  TGI: > 100 µM
K562
  growth inhibition (GI): Dose-dependent effect
K562; K562, 48 h
  GI50: 13.5 µM
  TGI: > 100 µM
K562; K562, 48 h, read-out: LC50 (the source's name)
  CC50: > 100 µM
HL-60(TB)
  growth inhibition (GI): Dose-dependent effect
HL-60(TB); HL-60, 48 h
  GI50: 5.26 µM
  LC50: > 100 µM
  TGI: > 100 µM
CAKI-1
  growth at 10 µM: -8.01%
